Assay results: ChEMBL document CHEMBL4823313 (Bioorg Med Chem, 2021)

How the values were obtained:
SARS-CoV-2 [1] = experiment: Antiviral activity against SARS-CoV-2 nCoV-2019BetaCoV/Wuhan/WIV04/ infected in African green monkey Vero E6 cells assessed as inhibition of viral replication at 5 uM when host cells were pretreated for 1 hr followed by viral infection then followed by removal of infected supernatant and subsequent culture addition with fresh compounds and measured after 24 hrs by qRT-PCR method relative to control; assay type: functional; conditions: Severe acute respiratory syndrome coronavirus 2, nCoV-2019BetaCoV/Wuhan/WIV04/, Vero C1008, time 25 hrs
SARS-CoV-2 [2] = experiment: Antiviral activity against SARS-CoV-2 nCoV-2019BetaCoV/Wuhan/WIV04/ infected in African green monkey Vero E6 cells assessed as inhibition of viral replication when host cells were pretreated for 1 hr followed by viral infection then followed by removal of infected supernatant and subsequent culture addition with fresh compounds and measured after 24 hrs by qRT-PCR method; assay type: functional, organism-based; conditions: Severe acute respiratory syndrome coronavirus 2, nCoV-2019BetaCoV/Wuhan/WIV04/, Vero C1008
Vero C1008 = experiment: Cytotoxicity against African green monkey Vero E6 cells by CCK8 assay; assay type: cell-based; conditions: chlorocebus sabaeus
How it was run: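 Vero E6 cell viability was read by CCK-8 colorimetric assay.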

SARS-CoV-2 [3] = experiment: Antiviral activity against SARS-CoV-2 nCoV-2019BetaCoV/Wuhan/WIV04/ infected in African green monkey Vero E6 cells assessed as inhibition of viral replication at 10 uM when host cells were pretreated for 1 hr followed by viral infection then followed by removal of infected supernatant and subsequent culture addition with fresh compounds and measured after 24 hrs by qRT-PCR method relative to control; assay type: functional; conditions: Severe acute respiratory syndrome coronavirus 2, nCoV-2019BetaCoV/Wuhan/WIV04/, Vero C1008, time 25 hrs
[4] = Stability of compound in stimulated gastric fluid incubated for 24 hrs by HPLC analysis; assay type: ADME; conditions: simulated gi fluid
How it was run: (§1)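 Compound solution was diluted into artificial gastric or intestinal juice and incubated at 37 °C. Samples were taken at 0, 1, 2, 3, 4, 6 and 24 h and quenched with ice-cold acetonitrile. After centrifugation, supernatants were analysed by HPLC.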

[5] = Stability of compound in stimulated intestinal fluid assessed as parent compound remaining measured after 4 hrs by HPLC analysis; assay type: ADME; conditions: simulated intestinal fluid, read-out: Stabilty; how it was run: as §1
[6] = AUClast in CD-1 mouse at 50 mg/kg, po by LC-MS/MS analysis; assay type: ADME, organism-based; set-up: route oral, time 0 - last, dose 50 mg/kg; conditions: in vivo
How it was run: (§2)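 Mice were fasted 12 h. Dosing was 50 mg/Kg orally or 25 mg/Kg intravenously, in DMSO-ethanol-PEG300-saline (5/5/40/50, v/v/v/v). Blood was drawn from the femoral vein into heparinized tubes at several post-dose times, and analytes were measured by LC-MS/MS.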

[7] = Half life in CD-1 mouse at 25 mg/kg, iv by LC-MS/MS analysis; assay type: ADME, organism-based; conditions: in vivo; for half-life: CD-1, mouse; how it was run: as §2
[8] = AUClast in CD-1 mouse at 25 mg/kg, iv by LC-MS/MS analysis; assay type: ADME, organism-based; set-up: route intravenous, time 0 - last, dose 25 mg/kg; conditions: in vivo; how it was run: as §2
[9] = Half life in CD-1 mouse at 50 mg/kg, po by LC-MS/MS analysis; assay type: ADME, organism-based; conditions: in vivo; how it was run: as §2
[10] = Observed volume of distribution at steady state in CD-1 mouse at 25 mg/kg, iv by LC-MS/MS analysis; assay type: ADME, organism-based; conditions: in vivo; for Vd: CD-1, mouse, read-out: Vdss; how it was run: as §2
[11] = Observed MRT infinity in CD-1 mouse at 50 mg/kg, po by LC-MS/MS analysis; assay type: ADME, organism-based; conditions: in vivo; how it was run: as §2
[12] = Tmax in CD-1 mouse at 50 mg/kg, po by LC-MS/MS analysis; assay type: ADME, organism-based; conditions: in vivo; how it was run: as §2
[13] = Oral bioavailability in CD-1 mouse at 50 mg/kg by LC-MS/MS analysis; assay type: ADME, organism-based; conditions: in vivo; how it was run: as §2
[14] = Cmax in CD-1 mouse at 50 mg/kg, po by LC-MS/MS analysis; assay type: ADME, organism-based; set-up: route oral, dose 50 mg/kg; conditions: in vivo; how it was run: as §2
[15] = Observed MRT infinity in CD-1 mouse at 25 mg/kg, iv by LC-MS/MS analysis; assay type: ADME, organism-based; conditions: in vivo; for MRT inf: CD-1, mouse; how it was run: as §2
[16] = Acute toxicity in ICR mouse assessed as effect on organ weight at 100 to 1000 mg/kg, po via gavage and measured after 7 days; assay type: organism-based; conditions: in vivo, 168 h, dose 100-1000 mg/kg, time 7 day
[17] = Acute toxicity in ICR mouse assessed as effect on body weight at 100 to 1000 mg/kg, po via gavage and measured after 7 days; assay type: organism-based; conditions: in vivo, 168 h, dose 100-1000 mg/kg, time 7 day
How it was run: (§3)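 Male ICR mice (28–36 g), 3 per group, were fasted 16 h. Each got one oral gavage dose of 50, 100, 200, 500 or 1000 mg/kg in 5% DMSO, 5% Solution Hs15 and 90% saline. Clinical signs, body weight and food consumption were followed for 7 days, and animals were sacrificed on day 8.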

[18] = Acute toxicity in po dosed ICR mouse assessed as maximum tolerated dose measured after 7 days; assay type: organism-based; conditions: in vivo, time 7 day; how it was run: as §3

Nc1ncnn2c([C@@H]3O[C@H](CO)[C@@H](O)[C@H]3F)ccc12
inhibition at 5 µM (SARS-CoV-2 [1]): < 10%

CCC(CC)COC(=O)[C@H](C)N[P@](=O)(OC[C@H]1O[C@@](C#N)(c2ccc3c(N)ncnn23)[C@H](O)[C@@H]1O)Oc1ccccc1
EC50 (SARS-CoV-2 [2]): 2000 nM
inhibition at 5 µM (SARS-CoV-2 [1]): 65%

Nc1ncnn2c([C@@H]3O[C@H](CO)[C@@H](O)[C@H]3O)ccc12
Activity (Vero C1008): Toxic

N#C[C@@]1(c2cc(F)c3c(N)ncnn23)O[C@H](CO)[C@@H](O)[C@H]1O
EC50 (SARS-CoV-2 [2]): 3300 nM
inhibition at 5 µM (SARS-CoV-2 [1]): 80%
inhibition at 10 µM (SARS-CoV-2 [3]): 97%

CC(=O)[C@@]1(c2ccc3c(N)ncnn23)O[C@H](CO)[C@@H](O)[C@H]1O
inhibition at 5 µM (SARS-CoV-2 [1]): < 10%

CCCCCOC(=O)Nc1ncnn2c([C@]3(C#N)O[C@H](CO)[C@@H](O)[C@H]3O)ccc12
inhibition at 10 µM (SARS-CoV-2 [3]): 65%

CC(C)C(=O)O[C@H]1[C@@H](OC(=O)C(C)C)[C@](C#N)(c2ccc3c(N)ncnn23)O[C@@H]1CO
inhibition at 5 µM (SARS-CoV-2 [1]): 99%

Nc1ncnn2c([C@]3(CO)O[C@H](CO)[C@@H](O)[C@H]3O)ccc12
inhibition at 5 µM (SARS-CoV-2 [1]): < 10%

N#C[C@@]1(c2cc(I)c3c(N)ncnn23)O[C@H](CO)[C@@H](O)[C@H]1O
inhibition at 5 µM (SARS-CoV-2 [1]): < 10%

CC(C)[C@H](N)C(=O)OC[C@H]1O[C@@](C#N)(c2ccc3c(N)ncnn23)[C@H](O)[C@@H]1O
Stabilty [4]: Stable
remaining at 4 h [5]: 9%

OC[C@H]1O[C@@H](c2ccc3c(NO)ncnn23)[C@H](O)[C@@H]1O
inhibition at 5 µM (SARS-CoV-2 [1]): < 10%

CC(C)C(=O)OC[C@H]1O[C@@](C#N)(c2ccc3c(N)ncnn23)[C@H](O)[C@@H]1OC(=O)C(C)C
inhibition at 5 µM (SARS-CoV-2 [1]): 99%

N#Cc1cc([C@]2(C#N)O[C@H](CO)[C@@H](O)[C@H]2O)n2ncnc(N)c12
inhibition at 5 µM (SARS-CoV-2 [1]): < 10%

CO[C@@H]1[C@H](O)[C@@H](CO)O[C@@]1(C#N)c1ccc2c(N)ncnn12
inhibition at 5 µM (SARS-CoV-2 [1]): < 10%

Br.CC(C)C(=O)OC[C@H]1O[C@@](C#N)(c2ccc3c(N)ncnn23)[C@H](OC(=O)C(C)C)[C@@H]1OC(=O)C(C)C
AUC(0-t) [6]: 7110 ng·h/mL
half-life [7]: 2.48 h
AUC(0-t) [8]: 3600 ng·h/mL
half-life [9]: 2.71 h

C=C(C)[C@@]1(c2ccc3c(N)ncnn23)O[C@H](CO)[C@@H](O)[C@H]1O
inhibition at 5 µM (SARS-CoV-2 [1]): < 10%

NC(=O)[C@@]1(c2ccc3c(N)ncnn23)O[C@H](CO)[C@@H](O)[C@H]1O
inhibition at 5 µM (SARS-CoV-2 [1]): < 10%

CC(C)[C@H](N)C(=O)O[C@H]1[C@@H](O)[C@](C#N)(c2ccc3c(N)ncnn23)O[C@@H]1CO.Cl.Cl
Vdss ([10]; mouse, 25 mg/kg): 3.86 L/kg
EC50 (SARS-CoV-2 [2]): 110 nM
MRT inf [11]: 2.76 h
inhibition at 5 µM (SARS-CoV-2 [1]): 99%
Tmax [12]: 0.83 h
F [13]: 27.5%
AUC(0-t) [6]: 2980 ng·h/mL
t1/2 ([7]; mouse, 25 mg/kg): 0.61 h
AUC(0-t) [8]: 5420 ng·h/mL
Cmax [14]: 1510 ng/mL
Stabilty [4]: Stable
MRT ([15]; mouse, 25 mg/kg): 0.78 h
remaining at 4 h [5]: 34%
half-life [9]: 1.72 h

CC(C)C(=O)O[C@H]1[C@@H](O)[C@](C#N)(c2ccc3c(N)ncnn23)O[C@@H]1CO
Vd [10]: 2.59 L/kg
EC50 (SARS-CoV-2 [2]): 250 nM
MRT inf [11]: 1.82 h
inhibition at 5 µM (SARS-CoV-2 [1]): 99%
Tmax [12]: 0.33 h
F [13]: 71.6%
AUC(0-t) [6]: 14600 ng·h/mL
half-life [7]: 0.83 h
AUC(0-t) [8]: 10200 ng·h/mL
Cmax [14]: 7880 ng/mL
Stabilty [4]: Stable
MRT inf [15]: 1.07 h
remaining at 4 h [5]: 100%
half-life [9]: 1.11 h

N#C[C@@]1(c2ccc3c(O)ncnn23)O[C@H](CO)[C@@H](O)[C@H]1O
inhibition at 5 µM (SARS-CoV-2 [1]): < 10%

Nc1ncnn2c([C@@H]3O[C@H](CO)[C@@H](O)C3(F)F)ccc12
inhibition at 5 µM (SARS-CoV-2 [1]): < 10%

CCC(CC)COC(=O)[C@H](C)N[P@](=O)(OC[C@H]1O[C@@](C#N)(c2cc(F)c3c(N)ncnn23)[C@H](O)[C@@H]1O)Oc1ccccc1
inhibition at 10 µM (SARS-CoV-2 [3]): 82%

N#C[C@@]1(c2cc(Cl)c3c(N)ncnn23)O[C@H](CO)[C@@H](O)[C@H]1O
inhibition at 5 µM (SARS-CoV-2 [1]): < 10%

N#C/C=C/[C@@]1(c2ccc3c(N)ncnn23)O[C@H](CO)[C@@H](O)[C@H]1O
inhibition at 5 µM (SARS-CoV-2 [1]): < 10%

N#C[C@@]1(c2ccc3c(N)ncnn23)O[C@H](CO)[C@@H](O)[C@H]1O [GS-441524]
EC50 (SARS-CoV-2 [2]): 480 nM
inhibition at 5 µM (SARS-CoV-2 [1]): 99%

CC(C)C(=O)OC[C@H]1O[C@@](C#N)(c2ccc3c(N)ncnn23)[C@H](O)[C@@H]1O [OBELDESIVIR]
Vd [10]: 4.17 L/kg
EC50 (SARS-CoV-2 [2]): 230 nM
Activity [16]: Non-Toxic
MRT inf [11]: 2.16 h
inhibition at 5 µM (SARS-CoV-2 [1]): 99%
Tmax [12]: 0.42 h
F [13]: 86.6%
AUC(0-t) [6]: 13800 ng·h/mL
half-life [7]: 4.77 h
AUC(0-t) [8]: 7980 ng·h/mL
Cmax [14]: 6680 ng/mL
Activity [17]: Non-Toxic
MTD at 168 h [18]: 1000 mg/kg
Stabilty [4]: Stable
MRT inf [15]: 1.33 h
remaining at 4 h [5]: 2%
half-life [9]: 2.46 h
